Measured values published in ChEMBL document CHEMBL1137526, “The design and synthesis of N-1-alkylated-5-aminoarylalkylsubstituted-6-methyluracils as potential non-nucleoside HIV-1 RT inhibitors” (Bioorg Med Chem, 2007).
The source made the active and inactive calls. The calls are words filed in the database; no cut-off is given here.

molecular target: Human immunodeficiency virus type 1 reverse transcriptase (Human immunodeficiency virus 1, UniProt Q72547); experiment: Inhibition of HIV1 reverse transcriptase by ELISA
Summary of the method: (§1)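 Recombinant HIV-1 RT, non-radioactive ELISA. Oligo(dT) attached through its 5'-phosphate to the plate acts as primer on a poly(A) template (10 µg/ml). Read-out by streptavidin-alkaline phosphatase with PNPP.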

Row | Structure (SMILES) | IC50
1 | Cc1c(CN(C)c2ccccc2)c(=O)[nH]c(=O)n1COCc1ccccc1 | 3.49 µM
2 | CCOCn1c(C)c(CNc2ccccc2[N+](=O)[O-])c(=O)[nH]c1=O | > 100 µM
3 | CCOCn1c(C)c(CNc2cc(C)ccc2C)c(=O)[nH]c1=O | 26.2 µM
4 | CCOCn1c(C)c(CNc2cc(Cl)c(Cl)cc2Cl)c(=O)[nH]c1=O | 0.82 µM
5 | CCOCn1c(C)c(CNc2ccccn2)c(=O)[nH]c1=O | 54.7 µM
6 | Cc1ccc(NCc2c(C)n(COCc3ccccc3)c(=O)[nH]c2=O)cc1 | 13.8 µM
7 | Cc1c(CNc2cc(Cl)c(Cl)cc2Cl)c(=O)[nH]c(=O)n1COCc1ccccc1 | > 100 µM
8 | Cc1c(CNC2CCCCC2)c(=O)[nH]c(=O)n1COCc1ccccc1 | 5.09 µM

molecular target: Human immunodeficiency virus type 1 reverse transcriptase (Human immunodeficiency virus 1) (UniProt Q72547); experiment: Inhibition of HIV1 reverse transcriptase upto 100 uM by ELISA; summary of the method: as §1

Row | Structure (SMILES) | Activity
9 | Cc1c(CNc2ccc([N+](=O)[O-])cc2)c(=O)[nH]c(=O)n1COCc1ccccc1 | inactive
10 | CCOCn1c(C)c(CNc2c(C)cccc2C)c(=O)[nH]c1=O | inactive
11 | Cc1c(CNc2c(Cl)cc(Cl)cc2Cl)c(=O)[nH]c(=O)n1COCc1ccccc1 | inactive
12 | Cc1c(CNc2cccc([N+](=O)[O-])c2)c(=O)[nH]c(=O)n1COCc1ccccc1 | inactive
13 | CCOCn1c(C)c(CNc2cccc([N+](=O)[O-])c2)c(=O)[nH]c1=O | inactive
14 | CCOCn1c(C)c(CNc2ncccn2)c(=O)[nH]c1=O | inactive
15 | CCOCn1c(C)c(CNc2cccc3ccccc23)c(=O)[nH]c1=O | inactive
16 | CCOCn1c(C)c(CNc2ccc([N+](=O)[O-])cc2)c(=O)[nH]c1=O | inactive
17 | Cc1c(CNc2ccccc2[N+](=O)[O-])c(=O)[nH]c(=O)n1COCc1ccccc1 | inactive
18 | CCOCn1c(C)c(CNc2c(Cl)cc(Cl)cc2Cl)c(=O)[nH]c1=O | inactive
19 | CCOCn1c(C)c(CN(C)c2ccccc2)c(=O)[nH]c1=O | inactive
20 | CCOCn1c(C)c(CNC2CCCCC2)c(=O)[nH]c1=O | inactive
21 | CCOCn1c(C)c(CNc2ccc(C)cc2)c(=O)[nH]c1=O | inactive
